# Most compounds without a hit are left out; they make up all but 2.9% or so of the library.
# FGF22 binding: shifts melting point of recombinant human FGF22; Q9HCT0; recombinant FGF22 thermal shift, SYPRO orange fluorescence; percent of sucrose octasulfate shift, DMSO zero; activity (Tm shift, normalised), % at 9.99 µM; 340,000 compounds, 1.5% hits;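 active means mean Tm shift, scaled 0 neutral to 100 positive control, at about 1.3% or above, every replicate too, limit read from the data; inconclusive means no clear call, values can overlap the other calls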
# Target sequence (Q9HCT0 whole entry, looked up): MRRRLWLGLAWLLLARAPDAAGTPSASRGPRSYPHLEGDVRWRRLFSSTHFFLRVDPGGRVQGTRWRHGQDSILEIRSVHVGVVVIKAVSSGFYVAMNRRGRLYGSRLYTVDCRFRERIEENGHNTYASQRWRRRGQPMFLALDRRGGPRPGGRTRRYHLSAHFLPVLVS
# Vif inh: blocks HIV Vif function. HEK293T cells, Vif self-association by quenched fluorescence, imaging, 24 h. inhibition, % at 7.49 µM. 340,000 compounds, 0.35% hits; in the data active means inhibition above about 50%, passing the limit was not always enough; inconclusive means no clear call, values can overlap the other calls; inactive means below about 31%
# PGC1a acetyl inh: lowers PGC1a acetylation signal in U2OS cells; 350,000 compounds, 0.17% hits; AlphaScreen anti-acetyl-lysine; with virally co-expressed GCN5 acetyltransferase; inhibition, % at 15.6 µM; AID 651687;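 active means every replicate shows inhibition of at least 40%; inconclusive means mean inhibition at least 40% but some replicate below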
# Ecoli rRNA inh: inhibitors of bacterial rRNA selective over humanized ribosomes; E. coli WT GFP vs humanized-ribosome RFP mutants, fluorescence, 24 h; stronger effect = lower value; DMSO median 0, no signal -100; GFP signal change (wild-type ribosome), % (concentration not given with the values); 350,000 compounds, 1.6% hits; AID 720706;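 active means significant combined selectivity score with lowered wild-type GFP, culture density cut under 30%, mutant RFP and density less affected; inactive means any of these conditions unmet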
# PglD DTNB: blocks C. jejuni PglD acetyltransferase activity | purified PglD enzyme, DTNB colorimetric CoA detection | inhibition, % at 12.5 µM | 360,000 compounds, 0.098% hits; in the data active means inhibition above about 16%, passing the limit was not always enough; inconclusive means no clear call, values can overlap the other calls
# Cneo AK release: Cryptococcus neoformans lysis via adenylate kinase release. 360,000 compounds, 0.2% hits. AID 651654. lysis activity, % at 15 µM. C. neoformans lysis, adenylate kinase release luminescence, 4 h; normalised: neutral wells 0, clomiphene wells 100;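 active means mean lysis activity across replicates of at least 80%, whatever share of replicates individually reach that level; inactive means mean lysis activity below 80%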
#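 Test system: log-phase Cryptococcus neoformans yeast cells; Quantity: yeast cell density of 5 × 10^6 cells/mL; Buffer or medium: YPD; Doses: single compound concentration per well; Timing: 4 h at 37 °C static, read 1 h later; Measured by: AK luminescence; Read-out basis: lysis from increased AK signal; Control set: Clomiphene as positive control.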
# A number is an active result; . = inactive; ? = inconclusive; / = no result shown.
SMILES,FGF22 binding,Vif inh,PGC1a acetyl inh,Ecoli rRNA inh,PglD DTNB,Cneo AK release
C[C@@H]1CN([C@H](C)CO)C(=O)CCCn2cc(nn2)CO[C@@H]1CN(C)C(=O)CCCN(C)C,.,/,.,/,.,105
CC(=O)Nc1cccc(NC(=S)Nc2cccc(Cl)c2Cl)c1,.,.,/,.,/,/
CCOC(=O)CC(=O)CSc1nc2ccc(C)cc2cc1C#N,.,83,.,.,.,.
CC(C)(C)c1ccc(C(=O)NC(=S)NCc2cccnc2)cc1,/,.,.,/,.,/
O=S1(=O)N=C(N/N=C/c2ccc(Br)o2)c2ccccc21,43,.,.,.,/,/
C[C@H]1CN([C@@H](C)CO)C(=O)c2cccc(NC(=O)CCCCCC(=O)Nc3ccccc3N)c2O[C@H]1CN(C)C,.,/,.,.,/,/
CCCCCCCCCCCCCCCC[n+]1ccc(/C=N/O)cc1,.,.,/,-37,/,/
C/C=C/C(=O)OCC(=O)Nc1ccc(C)c(S(=O)(=O)N(C)C)c1,44,.,/,.,/,/
CCc1ccc(C2C3=C(CC(C)(C)CC3=O)OC3=C2C(=O)CC(C)(C)C3)cc1,.,.,/,.,.,.
CCOCCOC(=O)C(C)Oc1ccc(Oc2nc(Cl)ccc2Cl)cc1 (configuration not stated),43,/,88,.,/,/
Cc1cccc(C)c1OCC(O)CN1CCN(c2ccccc2)CC1 (configuration not stated),.,.,.,-29,.,.
CCN1CCc2c(sc(NC(=O)c3ccc(C(=O)c4ccccc4)cc3)c2C(N)=O)C1,.,.,.,.,.,.
CC(C)CCN1C(=O)c2ccccc2C1c1nnnn1Cc1ccccc1 (configuration not stated),.,/,/,.,/,/
Oc1ccc(Cl)cc1C1=NNC(c2cccs2)C1 (configuration not stated),.,.,.,.,.,.
Cc1noc(C)c1S(=O)(=O)Nc1ccc2c(c1)CC(=O)N([C@@H](C)CO)C[C@@H](C)[C@@H](CN(C)C(=O)NC(C)C)O2,.,/,.,.,.,.
CCOc1cc(C(=S)N2CCOCC2)ccc1OC(=O)c1ccccc1,.,.,.,.,.,.
Cc1cccc(OCC(=O)N2CCN(c3nnc(-c4ccccc4)c4ccccc34)CC2)c1,.,.,/,-43,/,/
C[C@H]1CN([C@@H](C)CO)C(=O)Cc2cc(NS(=O)(=O)c3ccccc3)ccc2O[C@@H]1CN(C)C(=O)NC1CCCCC1,.,/,.,.,.,.
O=C1NCCOCc2cn(nn2)CC[C@H]1Cc1ccccc1,/,/,/,.,/,/
CN(Cc1ncc[nH]1)C(=O)CC1C(=O)NCCN1Cc1c(F)cccc1Cl (configuration not stated),.,.,.,.,.,.
CCn1c(=O)cc(SCC(=O)N2CCOCC2)c2ccccc21,/,.,.,/,.,.
CCCc1cn(CC[C@@H]2CC[C@H](NC(=O)C3CCC3)[C@@H](CO)O2)nn1,.,/,.,.,.,.
O=C(COc1cccc2cccnc12)N/N=C/c1cccn1-c1ccc(F)cc1,.,.,/,-41.5,/,/
C[C@H](CO)N1C[C@H](C)[C@H](CN(C)Cc2ccccc2)Oc2cc(-c3ccccc3)ccc2S1(=O)=O,/,/,.,.,/,/
COc1ccc(CCNC(=O)CSc2nc(C)cs2)cc1,.,.,/,/,/,/
SMILES,FGF22 binding,Vif inh,PGC1a acetyl inh,Ecoli rRNA inh,PglD DTNB,Cneo AK release
CCS(=O)(=O)NCC[C@H]1CC[C@H](NS(=O)(=O)c2cccc(F)c2)[C@H](CO)O1,.,/,.,.,.,110
C[C@@H]1CCCCO[C@@H](CN(C)C)[C@H](C)CN([C@@H](C)CO)C(=O)c2cc(NS(=O)(=O)c3cn(C)cn3)ccc2O1,.,/,.,.,.,.
O=C1CC(C(=O)Nc2cccc(F)c2)n2ncnc2N1 (configuration not stated),43.0,.,/,.,.,.
O=C(NNc1nc2c(F)cccc2s1)C1COc2ccccc2O1 (configuration not stated),.,.,/,.,/,/
COc1ccccc1/C=C/C(=O)N1CCC(c2ccccc2)C1 (configuration not stated),.,.,/,-22.9,/,/
CC1(C)CC(N2CCCC2)=CC(=[N+]2CCCCCC2)C1,.,.,/,-20.6,/,/
CCCC(=O)Oc1ccc2c(C)cc(=O)oc2c1,.,.,/,.,/,/
COc1cc(/C=C/C(=O)N2CCC=CC2=O)cc(OC)c1OC,.,.,/,/,.,.
O=C(Nc1ccc(C(F)(F)F)cc1)N[C@@H]1CC[C@H](CCn2cc(C3(O)CCCC3)nn2)O[C@@H]1CO,.,/,.,.,.,.
COc1ccccc1NC(=O)/C=C1\SCC(=O)N1C,.,.,93.4,.,/,/
O=C1Nc2ccccc2N=C(c2ccccc2)c2ccccc21,.,.,.,-28,.,.
COc1cccc(C(=O)Nc2nc3ccccc3s2)c1,.,.,.,-30,.,.
COc1ccc(N2CC(C(=O)Nc3nc4ccc(F)cc4s3)CC2=O)c(OC)c1 (configuration not stated),.,.,.,-30,.,.
COc1ccc(CN(C)C[C@@H]2Oc3c(NS(C)(=O)=O)cccc3C(=O)N([C@H](C)CO)C[C@@H]2C)cc1,.,/,.,.,.,.
Brc1ccc(/C=N/Nc2nc3ccccc3o2)cc1,.,.,.,.,.,.
C[C@H]1CN([C@@H](C)CO)C(=O)c2cccc(NS(C)(=O)=O)c2O[C@@H]1CN(C)Cc1ccc(C(F)(F)F)cc1,.,/,.,.,.,.
Cc1cccc(N/C(N)=N/c2nc(C)cc(=O)[nH]2)c1,43,.,.,.,/,/
CCOc1ccc(-c2c(C(=O)N/N=C/c3cccs3)nnn2-c2nonc2N)cc1,.,82,.,.,.,.
CC(=O)Nc1ccc(SCC(=O)NC(=O)c2ccc(S(=O)(=O)N(C)C)cc2)cc1,.,83.2,.,.,.,.
CC(=O)Nc1ccc(/C=C/C(=O)c2ccc3c(c2)OCCO3)cc1,.,56,.,.,.,.
O=C(CN1CCOCC1)N[C@H]1CC[C@@H](CCNC(=O)C2CCC2)O[C@H]1CO,.,/,.,.,.,.
C[C@H](CO)N1C[C@H](C)[C@@H](CN(C)C(=O)CCCN(C)C)OCc2cn(nn2)CCCC1=O,.,.,.,.,.,.
